Here are results for 10 compounds from paper PMC2669732 (Journal of Medicinal Chemistry, 2009).

Read-outs that look alike come from different tables or passages of the source. Where only a bound is given, the exact number is not on record here.

One may read the IC50 as the concentration at which inhibition is half-maximal. For orientation: Km means the concentration of substrate that gives half-maximal velocity.

For one assay, the target named is T1, EcIspF (Escherichia coli, UniProt P62617).
T1 sequence (P62617 1-159): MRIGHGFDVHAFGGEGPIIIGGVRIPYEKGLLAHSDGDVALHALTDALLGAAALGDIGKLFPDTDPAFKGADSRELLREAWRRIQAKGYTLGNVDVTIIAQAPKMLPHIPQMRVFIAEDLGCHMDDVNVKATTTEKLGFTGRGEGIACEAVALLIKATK
In words: SPR binding assay with immobilized EcIspF. Conditions: for fold weaker binding than CMP: SPR KD comparison; for ΔG: ΔG = −RT ln Kd. In a few lines:
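E. coli IspF expressed in BL21(DE3), >95% pure, amine-coupled to CM5 chip (diluted to ~100 μg/mL final in 10 mM acetate pH 5.5) to 4500–5500 RU. Ligand series 0.1 μM–10 mM run at 10 °C, 30 μL/min, in 50 mM sodium phosphate pH 7, 2 mM MgCl2, 0.005% P20. Each injection in triplicate with 40 min buffer regeneration. Blank-subtracted steady-state RU fit to 1:1 Langmuir model.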
In general terms: SPR reads the build-up and loss of mass on a sensor chip optically.

For a further assay, the system named is E. coli LpxC. The settings on record: cited from earlier work.
The test system of a further assay is LpxC. Conditions: cited from earlier work.
Where [1] appears, read: Δg = ΔG/N, N = number of non-hydrogen atoms, Table 5.

As for `Nc1ccn([C@H]2O[C@@H](CO)[C@H]3OP(=O)(O)O[C@H]32)c(=O)n1` (mixture of isomers) [Compound 6], the “fold weaker binding than CMP” value on EcIspF is given as “about 20 fold”. In the case of `Nc1ccn(CC(CO)OCP(=O)(O)O)c(=O)n1.O.O` (stereo in doubt) [CDV, [(2R)-1-(4-amino-2-oxo-pyrimidin-1-yl)-3-hydroxy-propan-2-yl] oxymethylphosphonic acid], the ΔG at EcIspF is -1.81 kcal/mol. Moreover, at EcIspF (setting [1]), the “ligand efficiency (Δg)” value is reported as −0.42 kJ·mol^−1/non-H atom. Consider `O=C(O)C1COC(c2ccccc2)=N1` (stereo not shown) [4,5 dihydro-2-phenyloxazole-4-carboxylic acid], for which, in the assay on E. coli LpxC, the IC50 is over 400 µM. Consider `Nc1ccn([C@@H]2O[C@H](COP(=O)(O)O)[C@@H](O)[C@@H]2O)c(=O)n1` [AraCMP], for which, on EcIspF, the “fold weaker binding than CMP” value amounted to 20 fold and the ΔG is -2.23 kcal/mol. Besides, on EcIspF (setting [1]), the “ligand efficiency (Δg)” value is given as −0.44 kJ·mol^−1/non-H atom.

As to `Nc1ccn([C@@H]2O[C@H](COP(=O)(O)O)[C@@H](O)[C@H]2O)c(=O)n1` [CMP], on EcIspF, the “ligand efficiency (Δg)” value is reported as −0.79 kJ·mol^−1/non-H atom and the ΔG is -3.941 kcal/mol. Further, at EcIspF (setting [1]), the “ligand efficiency (Δg)” value was −0.79 kJ·mol^−1/non-H atom. Take `Nc1ccn([C@@H]2O[C@@H]3COP(=O)(O)O[C@H]3[C@H]2O)c(=O)n1` [Compound 7]: the ΔG on EcIspF is -3.929 kcal/mol. Further, the “ligand efficiency (Δg)” value at EcIspF (setting [1]) is recorded as −0.82 kJ·mol^−1/non-H atom. In the case of `N[C@@H](Cc1c[nH]c2ccccc12)C(=O)NO` [Compound 13, 2-amino-N-hydroxy-3-(1H-indol-3-yl)-propionimidic acid], the “ligand efficiency (Δg)” value at EcIspF and at EcIspF (setting [1]) was −2.04 kJ·mol^−1/non-H atom throughout. For the compound `Nc1nc(=O)n([C@@H]2O[C@H](CO)[C@@H](O)[C@H]2O)cc1F` [FLUC], at EcIspF, the “ligand efficiency (Δg)” value is −0.81 kJ·mol^−1/non-H atom and the ΔG was -3.489 kcal/mol. In addition, the “ligand efficiency (Δg)” value on EcIspF (setting [1]) was −0.81 kJ·mol^−1/non-H atom. As to `CC(=O)N[C@H]1[C@@H](OP(=O)(O)OP(=O)(O)OC[C@H]2O[C@@H](n3ccc(=O)[nH]c3=O)[C@H](O)[C@@H]2O)O[C@H](CO)[C@@H](O)[C@@H]1O` [UDP-GlcNAc], the Km in the assay with LpxC (substrate of LpxC) was over 20000 µM.

Turning to UDP-3-acyl-GlcNAc, in the assay with LpxC (natural substrate of LpxC), the Km is 2.1 µM.
